Measurements from ChEMBL document CHEMBL4261484, “Design, synthesis and anticonvulsant-analgesic activity of new N-[(phenoxy)alkyl]- and N-[(phenoxy)ethoxyethyl]aminoalkanols” (Medchemcomm, 2017).
Calls of active or inactive are those of the source.

Experiments:
Mus musculus [1] = experiment: Neurotoxicity in mouse assessed as motor impairment by measuring time of escaping from chimney at 24 mg/kg, ip measured for 60 secs (reference value: 8.87 +/- 1.79 secs); type: toxicity, organism-based; conditions: in vivo, 1 min
Procedure, shortened: (§1)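 Mice dosed ip; trained, selected animals placed in a horizontal tube 25 cm long and 2.5 cm in diameter, then tube reversed so mice must climb out backward. Read-outs: escape time (s) ± SEM and % animals losing coordination versus control. Unpaired t test.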

Mus musculus [2] = experiment: Anticonvulsant activity in mouse assessed as protection against maximal electroshock-induced seizures at 100 mg/kg, ip; type: functional, organism-based
Procedure, shortened: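 Mice dosed ip; maximal seizures induced by auricular electroshock (25 mA, 500 V, 50 Hz, 0.2 s). Endpoint: hind-limb tonic extension; animals without it scored protected. Read-out is number protected over number tested.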

Mus musculus [3] = experiment: Toxicity in mouse at 30 mg/kg, ip measured during maximal electroshock seizure test; type: organism-based; conditions: in vivo
Mus musculus [4] = experiment: Anticonvulsant activity in mouse assessed as current strength required to induce tonic hind-limb extension in 50% of the animals at 10 mg/kg, ip by maximal electroshock seizure threshold test (reference value: 6.05 to 8.13 mA); type: functional
Mus musculus [5] = experiment: Toxicity in mouse at 25 mg/kg, ip measured during maximal electroshock seizure test; type: organism-based; conditions: in vivo
Mus musculus [6] = experiment: Analgesic activity in mouse assessed as decrease in time of paw licking during phase 2 at 24 mg/kg, ip measured for 15 to 30 mins by formalin test relative to control; type: functional; design: scale not given: the % may be the effect or the level left
Procedure, shortened: (§2)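 Formalin test in mice: 20 μL of 5% formalin injected intraplantarly into the right hind paw. Each mouse was observed alone in a glass beaker for 30 min. Time (s) spent licking or biting the injected paw was recorded at 0–5 min (acute phase) and 15–30 min (inflammatory phase).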

Mus musculus [7] = experiment: Toxicity in mouse at 20 mg/kg, ip measured during maximal electroshock seizure test; type: organism-based; conditions: in vivo
Mus musculus [8] = experiment: Toxicity in mouse at 100 mg/kg, ip measured during maximal electroshock seizure test; type: organism-based; conditions: in vivo
Mus musculus [9] = experiment: Toxicity in mouse assessed as effect on spontaneous activity at 24 mg/kg, ip measured for 30 mins by photoresistor actometer relative to control; type: organism-based; conditions: in vivo, 0.5 h
Procedure, shortened: (§3)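 Mice dosed ip; locomotor activity by photoresistor actometers counting light-beam interruptions. Each mouse was habituated 30 min in a cage, then crossings were counted over a 30 min session. Data are mean ± SEM and % change vs control; unpaired t test.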

Mus musculus [10] = experiment: Analgesic activity in mouse assessed as decrease in time of paw licking during phase 1 at 24 mg/kg, ip measured for 5 mins by formalin test relative to control; type: functional; design: scale not given: the % may be the effect or the level left; procedure, shortened: as §2
Mus musculus [11] = experiment: Neurotoxicity in mouse assessed as motor impairment by measuring loss of coordination at 24 mg/kg, ip measured for 60 secs by chimney test relative to control; type: toxicity, organism-based; conditions: in vivo, 1 min; procedure, shortened: as §1
Mus musculus [12] = experiment: Anticonvulsant activity in mouse assessed as protection against subcutaneous pentylenetetrazole-induced seizures by measuring latency time of tonic seizures at 100 mg/kg, ip measured for 30 mins post pentylenetetrazole challenge at 0.5 hrs after compound dosing (reference value: 562.8 to 614.9 secs); type: functional
[13] = Protection index, ratio of TD50 for neurotoxicity in ip dosed mouse by rotarod test to ED50 for anticonvulsant activity in mouse by maximal electroshock seizure test; type: toxicity, organism-based; conditions: in vivo, read-out: Ratio TD50/ED50
Mus musculus [14] = experiment: Anticonvulsant activity in ip dosed mouse assessed as protection against maximal electroshock-induced seizures; type: functional
Procedure, shortened: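 Mice were dosed ip. Maximal seizures were induced by auricular electrodes (25 mA, 500 V, 50 Hz, 0.2 s). Absence of hind-limb tonic extension counted as protection. […] Motor impairment was scored on a 10 rpm rotarod, giving TD50 the same way.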

Mus musculus [15] = experiment: Anticonvulsant activity in mouse assessed as protection against subcutaneous pentylenetetrazole-induced seizures at 100 mg/kg, ip measured for 30 mins post pentylenetetrazole challenge at 0.5 hrs after compound dosing relative to control; type: functional
Mus musculus [16] = experiment: Anticonvulsant activity in mouse assessed as increase in electroconvulsive threshold at 10 mg/kg, ip by maximal electroshock seizure threshold test relative to control; type: functional
Mus musculus [17] = experiment: Analgesic activity in mouse assessed as decrease in time of paw licking during phase 2 at 33 mg/kg, ip measured for 15 to 30 mins by formalin test relative to control; type: functional; design: scale not given: the % may be the effect or the level left; procedure, shortened: as §2
Mus musculus [18] = experiment: Analgesic activity in mouse assessed as decrease in time of paw licking during phase 1 at 33 mg/kg, ip measured for 5 mins by formalin test relative to control; type: functional; design: scale not given: the % may be the effect or the level left; procedure, shortened: as §2
Mus musculus [19] = experiment: Toxicity in mouse at 60 mg/kg, ip measured during maximal electroshock seizure test; type: organism-based; conditions: in vivo
Mus musculus [20] = experiment: Anticonvulsant activity in mouse assessed as current strength required to induce tonic hind-limb extension in 50% of the animals at 20 mg/kg, ip by maximal electroshock seizure threshold test (reference value: 6.05 to 8.13 mA); type: functional
Mus musculus [21] = experiment: Anticonvulsant activity in mouse assessed as protection against subcutaneous pentylenetetrazole-induced seizures at 80 mg/kg, ip measured for 30 mins post pentylenetetrazole challenge at 0.5 hrs after compound dosing relative to control; type: functional
Mus musculus [22] = experiment: Neurotoxicity in mouse assessed as motor impairment by measuring time of escaping from chimney at 33 mg/kg, ip measured for 60 secs (reference value: 8.87 +/- 1.79 secs); type: toxicity, organism-based; conditions: in vivo, 1 min; procedure, shortened: as §1
Mus musculus [23] = experiment: Neurotoxicity in mouse assessed as motor impairment by measuring loss of coordination at 33 mg/kg, ip measured for 60 secs by chimney test relative to control; type: toxicity, organism-based; conditions: in vivo, 1 min; procedure, shortened: as §1
Mus musculus [24] = experiment: Toxicity in mouse assessed as effect on spontaneous activity at 33 mg/kg, ip measured for 30 mins by photoresistor actometer relative to control; type: organism-based; conditions: in vivo, 0.5 h; procedure, shortened: as §3
Mus musculus [25] = experiment: Anticonvulsant activity in mouse assessed as protection against subcutaneous pentylenetetrazole-induced seizures by measuring latency time of tonic seizures at 80 mg/kg, ip measured for 30 mins post pentylenetetrazole challenge at 0.5 hrs after compound dosing (reference value: 562.8 to 614.9 secs); type: functional
[26] = Neurotoxicity in ip dosed mouse assessed as motor impairment measured for one min by rotarod test; type: toxicity, organism-based; conditions: in vivo
Procedure, shortened: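 Mice trained on an accelerating rotarod, then tested at least 24 h later after ip pretreatment, on a rod turning at 10 rpm. Neurotoxicity was scored as failure to stay on the rod for one minute. Read-out is mice impaired over mice tested.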

Mus musculus [27] = experiment: Anticonvulsant activity in mouse assessed as increase in electroconvulsive threshold at 20 mg/kg, ip by maximal electroshock seizure threshold test relative to control; type: functional

In the case of `Cc1cccc(Cl)c1OCCOCCNCC(O)c1ccccc1` (racemic), the Time (Mus musculus [1]) was 3.5 s, the Activity (Mus musculus [2]) was “Active” and the Activity (Mus musculus [3]) was “Non-Toxic”. For the same compound, the Activity (Mus musculus [4]) was 11.09 mA, the Activity (Mus musculus [5]) was “Non-Toxic” and the Activity (Mus musculus [6]) was 8.8%. The Activity (Mus musculus [7]) was “Non-Toxic”, the Activity (Mus musculus [8]) was “Non-Toxic” and the Activity (Mus musculus [9]) was 44.39%. The Activity (Mus musculus [10]) was 8.57%, the Activity (Mus musculus [11]) was 0% and the Time (Mus musculus [12]) was 219.6 s. The selectivity ratio [13] was 4.3, the ED50 (Mus musculus [14]) was 23.9 mg/kg and the Activity (Mus musculus [15]) was “inactive”. It also gave an Activity (Mus musculus [16]) of 56.64%.
With `Cc1cccc(OCCOCCN[C@H]2CCCC[C@@H]2O)c1C` (racemic) the Activity (Mus musculus [17]) was 70.13%, the Activity (Mus musculus [2]) was “Active” and the Activity (Mus musculus [18]) was 25.47%. The Activity (Mus musculus [19]) was “Non-Toxic”, the Activity (Mus musculus [20]) was 7.01 mA and the Activity (Mus musculus [21]) was 2.05%. The Time (Mus musculus [22]) was 4.13 s, the Activity (Mus musculus [8]) was “Non-Toxic” and the Activity (Mus musculus [23]) was 0%. It also gave an Activity (Mus musculus [24]) of 3.42%, a Time (Mus musculus [25]) of 596 s and a selectivity ratio [13] of 1.44. The ED50 (Mus musculus [14]) was 32.9 mg/kg, the TD50 at 1 min [26] was 47.4 mg/kg and the Activity (Mus musculus [27]) was “inactive”.
